{
  "source": "paper PMC5014453",
  "about": "(Molecular Therapy. Nucleic Acids, 2016)",
  "key": {"[1]": {"system": "HBV proteins in HepG2.2.15 cells", "assay": "Western blot of intracellular HBV proteins in HepG2.2.15 cells", "type": "cell-based, Hepatitis B virus", "settings": "HepG2.2.15 cell lysates, 3TC 20 μmol/l"}, "[2]": {"system": "HBV DNA and RNA in HepG2.2.15 cells", "assay": "Southern and northern blot of intracellular HBV DNA and RNA in HepG2.2.15 cells", "type": "cell-based, Hepatitis B virus", "settings": "southern blot, 48 hours, 3TC 20 μmol/l", "procedure,_shortened": "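HepG2.2.15 cells grown in DMEM with 10% FBS, penicillin and streptomycin at 37 °C, 5% CO2, then exposed to test compound; 3TC control at 20 μmol/l. Total RNA TRIzol-extracted, run on 1.5% formaldehyde agarose gel, HBV RNAs probed with the DIG probe also used for Southern blot; GAPDH DIG probe as internal control.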"}, "[3]": {"system": "HBV (pUC18-HBV1.3 hydrodynamic injection)", "assay": "Anti-HBV assay in an acute hepatitis B mouse model", "type": "in vivo, BALB/c mice", "settings": "acute hepatitis B mice, real-time PCR, n = 5; Tat-PNA-DR 5.05 mg/kg, 3TC 0.5 mg/kg"}},
  "data": [
    {"smiles": "Nc1ccn([C@@H]2CS[C@H](CO)O2)c(=O)n1", "note": "[3TC, lamivudine]", "values": [
      {"measurement": "intracellular HBV protein levels (HBsAg, HBV core protein, x protein, RT)", "setting": "[1]", "value": "did not affect the expression of any HBV viral proteins"},
      {"measurement": "intracellular HBV DNA", "setting": "[2]", "value": "clearly inhibited the synthesis of HBV DNA"},
      {"measurement": "average HBV DNA concentration in serum", "setting": "[3]", "value": "1.2 × 10^4 copies/ml"}
    ]}
  ]
}
